The source of these data is ChEMBL document CHEMBL2346497, “Synthesis of novel cognition enhancers with pyrazolo[5,1-c][1,2,4]benzotriazine core acting at γ-aminobutyric acid type A (GABA(A)) receptor” (Bioorg Med Chem, 2013).

Data set [1] concerns the target T1, Gamma-aminobutyric acid receptor subunit alpha-5 (Homo sapiens, UniProt P18507+P31644+P47870).
T1 sequence (P31644 whole entry): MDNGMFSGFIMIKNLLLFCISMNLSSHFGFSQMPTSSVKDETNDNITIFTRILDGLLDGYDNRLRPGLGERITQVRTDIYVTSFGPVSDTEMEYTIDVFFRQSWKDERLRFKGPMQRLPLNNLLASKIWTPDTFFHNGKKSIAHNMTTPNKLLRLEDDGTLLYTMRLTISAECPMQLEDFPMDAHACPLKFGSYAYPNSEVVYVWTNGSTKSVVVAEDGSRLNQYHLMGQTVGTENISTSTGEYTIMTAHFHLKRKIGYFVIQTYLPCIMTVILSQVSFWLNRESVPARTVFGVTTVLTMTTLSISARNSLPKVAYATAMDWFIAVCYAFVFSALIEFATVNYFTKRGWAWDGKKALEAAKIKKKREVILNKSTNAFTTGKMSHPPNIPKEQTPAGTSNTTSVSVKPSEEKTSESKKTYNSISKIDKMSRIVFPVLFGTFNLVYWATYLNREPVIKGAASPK
Briefly: Displacement of [3H]Ro15-1788 from recombinant GABA-A alpha5beta2gamma2 receptor benzodiazepine binding site (unknown origin) after 1 hr.

In data set [2] the test system is Mus musculus. The data set can be described thus: Neurotoxicity in CD1 albino mouse assessed as decrease in number of falls from rotating rod at 10 mg/kg, po by rota-rod test relative to control. The class given is toxicity, organism-based. Also on record: dose 10 mg/kg, route oral. Conditions: in vivo, TDE = time-dependent effect. Summed up: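 Motor coordination was tested on a rota-rod turning at 24 rpm in male CD-1 mice dosed po in 1% CMC. Falls within 30 s were counted at a pretest and at 15, 30, 45 and 60 min after dosing. Each value is the mean of five mice, compared with CMC-treated controls.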

Data set [3] addresses T2, GABA-A receptor; alpha-1/beta-2/gamma-2 (Homo sapiens, UniProt P14867+P18507+P47870).
T2 sequence (P14867 whole entry): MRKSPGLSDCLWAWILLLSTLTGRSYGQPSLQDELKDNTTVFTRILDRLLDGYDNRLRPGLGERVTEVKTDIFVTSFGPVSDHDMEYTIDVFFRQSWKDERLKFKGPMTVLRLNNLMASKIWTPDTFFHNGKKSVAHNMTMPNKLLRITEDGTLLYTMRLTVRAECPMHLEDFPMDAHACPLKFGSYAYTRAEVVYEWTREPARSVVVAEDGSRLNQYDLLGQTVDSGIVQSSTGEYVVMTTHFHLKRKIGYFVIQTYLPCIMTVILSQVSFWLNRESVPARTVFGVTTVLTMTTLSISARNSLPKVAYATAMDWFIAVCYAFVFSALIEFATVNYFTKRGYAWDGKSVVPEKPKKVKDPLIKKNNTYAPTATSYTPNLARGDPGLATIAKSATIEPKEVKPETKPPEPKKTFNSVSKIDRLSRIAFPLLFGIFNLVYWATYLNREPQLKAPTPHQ
T2 sequence (P47870 whole entry): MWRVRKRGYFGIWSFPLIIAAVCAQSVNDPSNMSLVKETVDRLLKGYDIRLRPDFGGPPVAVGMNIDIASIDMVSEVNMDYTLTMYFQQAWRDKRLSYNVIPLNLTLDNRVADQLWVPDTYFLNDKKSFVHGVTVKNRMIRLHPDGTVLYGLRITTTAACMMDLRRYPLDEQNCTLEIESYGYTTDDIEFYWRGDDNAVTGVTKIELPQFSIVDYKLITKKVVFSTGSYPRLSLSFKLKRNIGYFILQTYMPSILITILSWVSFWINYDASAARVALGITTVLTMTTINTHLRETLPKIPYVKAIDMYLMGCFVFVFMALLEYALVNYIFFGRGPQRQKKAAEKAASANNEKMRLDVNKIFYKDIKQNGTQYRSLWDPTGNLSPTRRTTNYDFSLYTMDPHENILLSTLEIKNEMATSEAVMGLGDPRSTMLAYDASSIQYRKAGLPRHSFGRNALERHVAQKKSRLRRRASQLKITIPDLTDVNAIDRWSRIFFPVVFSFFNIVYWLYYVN
T2 sequence (P18507 whole entry): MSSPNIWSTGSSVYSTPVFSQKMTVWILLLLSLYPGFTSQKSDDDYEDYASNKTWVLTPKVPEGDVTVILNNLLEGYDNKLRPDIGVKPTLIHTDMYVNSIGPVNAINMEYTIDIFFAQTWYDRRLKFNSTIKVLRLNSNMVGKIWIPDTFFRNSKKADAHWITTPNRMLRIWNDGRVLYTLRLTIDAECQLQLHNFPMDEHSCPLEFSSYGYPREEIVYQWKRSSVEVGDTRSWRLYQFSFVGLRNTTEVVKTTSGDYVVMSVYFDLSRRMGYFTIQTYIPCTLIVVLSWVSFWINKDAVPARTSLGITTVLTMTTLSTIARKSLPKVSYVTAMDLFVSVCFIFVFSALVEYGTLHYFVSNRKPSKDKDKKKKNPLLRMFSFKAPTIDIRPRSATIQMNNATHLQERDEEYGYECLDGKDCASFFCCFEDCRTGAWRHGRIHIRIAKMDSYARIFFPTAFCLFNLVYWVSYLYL
The data set can be described thus: Displacement of [3H]Ro15-1788 from recombinant GABA-A alpha1beta2gamma2 receptor benzodiazepine binding site (unknown origin) after 1 hr. The format is protein-complex assay. The essentials:
(§1)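 Membranes came from clonal mammalian cell lines expressing α1β2γ2, α2β2γ2 or α5β3γ2 receptors, grown in MEM/EBSS with 10% FCS at 37 °C. Membranes were resuspended in 10 mM potassium phosphate, pH 7.4, with 100 mM KCl. Assays used 1–2 nM [3H]Ro15-1788 and test compound from 10^-9 to 10^-5 M, at least six concentrations. Diazepam at 10^-5 M defined nonspecific binding. Incubation ran 1 h at 4 °C. Single-point % inhibition was measured at 10 µM, and Ki by curve fitting; n = 5, in duplicate.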
In general terms: Displacement assays read how much labelled ligand stays bound in the presence of the test substance.

Data set [4] has as its target GABA A receptor alpha-2/beta-2/gamma-2 (Homo sapiens) (UniProt P47870+P18507+P47869). Briefly: Displacement of [3H]Ro15-1788 from recombinant GABA-A alpha2beta2gamma2 receptor benzodiazepine binding site (unknown origin) at 10 uM after 1 hr relative to control. The format is protein-complex assay. The essentials: as §1
Data set [5] relates to Mus musculus. The data set can be described thus: Anxiolytic activity in CD1 albino mouse assessed as increase in time spent in illuminated side at 1 mg/kg, po administered 30 mins prior to testing measured for 5 mins by light-dark box test. Also on record: dose 1 mg/kg. The format is functional, organism-based. Summed up:
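Light/dark box: two equal acrylic compartments, one lit by a 60 W lamp, joined by a floor-level opening. Male CD-1 mice were dosed po in 1% CMC 30 min before the test, then placed in the centre of the lit side facing away from the dark side. Over 5 min, transfers and time in the light side were recorded, n = 8 mice per group.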

Data set [6] relates to Rattus norvegicus. The data set can be described thus: Procognitive effect in Harlan Wistar rat assessed as exploring time of familiar rat during social investigatory behaviour at 0.3 mg/kg, po administered 30 mins prior to testing measured for 5 mins by social learning test (reference value: 27.6 secs). The format is functional.
The subject of data set [7] is Mus musculus. Briefly: Anticonvulsant activity in CD1 albino mouse assessed as protection against pentylenetetrazole-induced convulsions at 1 mg/kg, po administered 30 mins prior to pentylenetetrazole challenge measured over 30 mins (reference value: 7.1%). The class given is functional.
The test system of data set [8] is Rattus norvegicus. The data set can be described thus: Procognitive effect in Harlan Wistar rat assessed as exploring time of familiar rat during social investigatory behaviour at 10 mg/kg, po administered 30 mins prior to testing measured for 5 mins by social learning test (reference value: 27.6 secs). The class given is functional.
Data set [9] deals with Rattus norvegicus. The data set can be described thus: Procognitive effect in Harlan Wistar rat assessed as exploring time of familiar rat during social investigatory behaviour at 1 mg/kg, po administered 30 mins prior to testing measured for 5 mins by social learning test (reference value: 27.6 secs). The format is functional.
The subject of data set [10] is Mus musculus. The data set can be described thus: Cognitive enhancing effect in CD1 albino mouse assessed as increase in retention latency at 0.1 to 10 mg/kg, po administered 30 mins prior to testing measured after 24 hrs by passive avoidance test relative to control. The format is functional, organism-based. Summed up:
(§2)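 Step-through passive avoidance in male CD-1 mice (22–24 g). Test drugs were given po, suspended in 1% carboxymethylcellulose at 10 ml/kg, 30 min before the training session. For the antiamnesic arm, scopolamine 1.5 mg/kg was injected immediately after punishment. Retention latency was compared with CMC-treated controls, n = 10–12 mice per group.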

The subject of data set [11] is Rattus norvegicus. The data set can be described thus: Procognitive effect in Harlan Wistar rat assessed as decrease in exploring time of unfamiliar rat during social investigatory behaviour at 0.3 to 10 mg/kg, po administered 30 mins prior to testing measured for 5 mins by social learning test relative to control. The class given is functional, organism-based.
The nature of data set [12]: Displacement of [3H]Ro15-1788 from GABA-A receptor benzodiazepine binding site in bovine cerebral cortex membranes after 1 hr. The format is cell membranes, Bos taurus, Membrane.
Data set [13] has as its system Mus musculus. The data set can be described thus: Antiamnesic activity in CD1 albino mouse assessed as reversal of scopolamine-induced amnesia at 0.1 mg/kg, po administered 30 mins prior to scopolamine challenge measured after 24 hrs by passive avoidance test. Also on record: dose 0.1 mg/kg. The format is functional, organism-based. Summed up: as §2

The structures appear in SMILES notation. The source made the active and inactive calls. The calls are words filed in the database; no cut-off is given here.

On to `[O-][n+]1nc2c(I)cnn2c2cc(NCc3cccnc3)ccc21`, for which the inhibitory constant (Ki) in [1] worked out at 24.9 nM; in [3], 0.45 nM; in data set [12], 0.33 nM. Further, the results for the Activity entry in the data set with Mus musculus [2] and in the data set on Mus musculus [7] were “tde” and 0%, respectively. Besides, the inhibition in [4] amounted to 37%. In addition, the outcome in the data set on Mus musculus [5] and with Rattus norvegicus [11] was inactive. Also, the figures for the Time in the data set on Rattus norvegicus [6], with Rattus norvegicus [8] and in the data set on Rattus norvegicus [9] were 29.4 s, 42.5 s and 43.7 s, respectively. Moreover, the outcome in the data set on Mus musculus [10] and in the data set with Mus musculus [13] was Active.

Usually Ki stands for the dissociation constant of the complex between target and ligand, obtained from inhibition or displacement. In general, inhibition refers to the share of the control response that was lost under treatment.
